According to paper PMC7034990 (Science Advances, 2020):

How the values were obtained:
[1] = tested on: F508del-CFTR CFBE41o− cells; assay: Western blot of F508del-CFTR maturation in CFBE41o− cells; type: cell-based; details: 24 hours
Outline: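 Confluent CFBE41o− cells expressing F508del-CFTR were treated with test compounds or DMSO. They were lysed in RIPA with protease inhibitors and cleared at 15,300g, 4°C, 10 min. Lysates were run on SDS-PAGE and immunoblotted with mouse monoclonal anti-CFTR. Immature core-glycosylated band B runs near 150 kDa. Bands were quantified as regions of interest and normalised to GAPDH.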

[2] = tested on: bronchial epithelial cells (F508del/F508del, F508del/other mutation, non-CF); assay: TEEC/PD technique; type: cell-based, human; details: for F508del-CFTR function, ∆Ieq: 10 nM
Outline: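 CF and non-CF primary bronchial epithelia at air-liquid interface on 0.33-cm2 inserts were treated 24 h at 37°C, 5% CO2. Measurements used Coon's F12 with NaHCO3 replaced by 20 mM Na-Hepes (pH 7.3), after 1 h equilibration. TEER and PD were read at baseline, after apical amiloride 10 μM, forskolin 10 μM + genistein 50 μM bilateral, then apical PPQ102 30 μM, 10 min each. Ieq came from Ohm's law; ∆Ieq = change on PPQ102.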

[3] = tested on: Ca2+-activated Cl− secretion in bronchial epithelia; assay: Ca2+-activated Cl− secretion elicited by UTP; type: cell-based, human; details: UTP 100 μM; ARN23765 10 nM, VX-809 1 μM, 24 hr
Outline: (§1)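 Primary bronchial epithelial cells came from lung-transplant bronchi and were differentiated on porous inserts, then kept 2–3 weeks under air-liquid culture. Correctors or DMSO were given in basolateral medium. Epithelia were mounted in a vertical diffusion chamber, bicarbonate saline (126 mM NaCl, 24 mM NaHCO3, 10 mM glucose) both sides, gassed 5% CO2:95% air, 37°C. Voltage was clamped and short-circuit current recorded. ENaC was blocked with amiloride (10 μM).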

ENaC = biological target: T1, ENaC (Homo sapiens, UniProt P37088+P51168+P51170); assay: ENaC function from the response to apical amiloride; type: cell-based; details: amiloride 10 μM; correctors for 24 hr
T1 sequence (P37088 1-669): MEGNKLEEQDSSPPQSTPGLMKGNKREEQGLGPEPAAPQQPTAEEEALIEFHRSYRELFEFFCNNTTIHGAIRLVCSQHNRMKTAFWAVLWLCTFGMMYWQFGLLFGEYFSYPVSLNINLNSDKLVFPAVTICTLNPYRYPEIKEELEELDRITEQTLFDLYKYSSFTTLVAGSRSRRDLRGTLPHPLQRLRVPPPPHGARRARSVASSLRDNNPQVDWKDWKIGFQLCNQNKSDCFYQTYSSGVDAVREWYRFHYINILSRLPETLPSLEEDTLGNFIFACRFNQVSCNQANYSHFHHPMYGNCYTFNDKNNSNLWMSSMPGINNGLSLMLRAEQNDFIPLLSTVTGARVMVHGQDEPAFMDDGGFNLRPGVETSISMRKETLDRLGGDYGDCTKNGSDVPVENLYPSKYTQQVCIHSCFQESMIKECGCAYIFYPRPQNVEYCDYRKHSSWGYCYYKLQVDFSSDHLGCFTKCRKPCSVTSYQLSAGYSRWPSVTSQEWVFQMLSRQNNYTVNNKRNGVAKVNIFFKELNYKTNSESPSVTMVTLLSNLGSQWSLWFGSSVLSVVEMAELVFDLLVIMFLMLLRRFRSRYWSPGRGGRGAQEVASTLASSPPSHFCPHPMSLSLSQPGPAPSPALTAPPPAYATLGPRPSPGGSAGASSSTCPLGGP
T1 sequence (P51168 1-640): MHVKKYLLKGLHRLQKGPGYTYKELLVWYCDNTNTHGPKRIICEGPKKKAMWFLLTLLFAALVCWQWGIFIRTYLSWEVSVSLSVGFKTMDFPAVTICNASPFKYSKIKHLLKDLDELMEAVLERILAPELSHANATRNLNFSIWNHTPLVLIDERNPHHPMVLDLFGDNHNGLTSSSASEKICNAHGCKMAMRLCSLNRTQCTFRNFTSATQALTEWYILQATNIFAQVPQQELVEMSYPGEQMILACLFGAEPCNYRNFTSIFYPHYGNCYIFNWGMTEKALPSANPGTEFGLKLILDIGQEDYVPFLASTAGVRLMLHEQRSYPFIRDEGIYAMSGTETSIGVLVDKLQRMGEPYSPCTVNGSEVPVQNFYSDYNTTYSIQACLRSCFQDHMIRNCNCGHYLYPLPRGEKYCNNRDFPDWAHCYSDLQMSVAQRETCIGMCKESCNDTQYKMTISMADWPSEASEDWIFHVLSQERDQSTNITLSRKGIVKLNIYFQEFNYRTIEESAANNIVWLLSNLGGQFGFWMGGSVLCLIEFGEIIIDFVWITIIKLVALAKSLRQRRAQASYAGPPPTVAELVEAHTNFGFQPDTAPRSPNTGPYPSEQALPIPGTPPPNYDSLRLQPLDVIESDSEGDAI
T1 sequence (P51170 1-649): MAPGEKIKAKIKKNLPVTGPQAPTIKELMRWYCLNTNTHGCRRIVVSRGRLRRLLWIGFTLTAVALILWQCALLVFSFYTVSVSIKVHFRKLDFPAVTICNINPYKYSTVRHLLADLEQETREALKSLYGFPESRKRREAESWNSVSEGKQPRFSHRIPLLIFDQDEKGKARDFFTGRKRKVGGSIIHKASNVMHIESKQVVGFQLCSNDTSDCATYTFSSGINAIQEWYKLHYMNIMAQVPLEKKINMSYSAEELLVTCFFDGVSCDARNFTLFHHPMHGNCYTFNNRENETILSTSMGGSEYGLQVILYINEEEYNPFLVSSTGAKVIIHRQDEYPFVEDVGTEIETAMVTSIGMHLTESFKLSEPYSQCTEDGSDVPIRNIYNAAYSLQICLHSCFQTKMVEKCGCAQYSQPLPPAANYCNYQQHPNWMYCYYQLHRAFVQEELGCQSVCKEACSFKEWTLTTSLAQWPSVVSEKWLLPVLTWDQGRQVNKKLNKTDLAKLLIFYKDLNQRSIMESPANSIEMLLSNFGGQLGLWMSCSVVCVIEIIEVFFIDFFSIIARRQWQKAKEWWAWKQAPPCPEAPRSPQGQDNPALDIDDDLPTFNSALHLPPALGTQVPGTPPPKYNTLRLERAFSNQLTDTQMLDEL
Outline: as §1

CFBE41o− cells = assay: Cell viability panel; type: cell-based; details: 24 hr, positive controls celastrol or cytochalasin D
Outline: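 CFBE41o− cells. Proliferation: 5000 cells/well; after 24 h, test compound at several concentrations or DMSO; tracked 24 h by high-content imaging. MTT: 50,000 cells/well; treated 24 h after plating; next day MTT 0.5 mg/ml final, 3 h at 37°C; absorbance at 560 nm. Cell death: 50,000 cells/well, treated 24 h, then Hoechst 33342 plus propidium iodide stain and high-content imaging.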

SMILES: CN(C(=O)c1cccc(-n2nc(C(F)(F)F)c3c2[C@@H](Oc2ccc(C(=O)O)cc2)CCC3)c1)c1ccc2c(c1)OC(F)(F)O2 [ARN23765]
- F508del-CFTR maturation, band C [1]: at low concentrations was also observed
- F508del-CFTR function, ∆Ieq ([2]; cells from four patients with F508del/F508del, 24 hours): markedly increased F508del-CFTR function, with results comparable to those of VX-809 (1 μM)
- F508del-CFTR function, ∆Ieq ([2]; epithelia from two patients with a single copy of F508del and a premature stop codon (R553X and G542X)): notably effective
- wild-type CFTR function, ∆Ieq ([2]; non-CF epithelia, ARN23765 10 nM, VX-809 1 μM): elicited a significant increase of wild-type CFTR function
- Ca2+-activated Cl− secretion [3]: unaffected
- amplitude of the response to apical amiloride, ENaC function (ENaC): modestly reduced
- effect on cell viability (CFBE41o− cells): did not impair cell proliferation nor caused cell toxicity
